Laboratory results taken from ChEMBL document CHEMBL4342521 (J Med Chem, 2020).
Active and inactive are the calls of the source. No cut-off for these calls is given here.

Experiments:
Histone deacetylase 1 = Histone deacetylase 1 (Homo sapiens, UniProt Q13547); test: Inhibition of recombinant HDAC1 (unknown origin) using Boc-Lys(acetyl)-AMC as substrate preincubated for 1 hr followed by substrate addition and measured after 2 hrs by fluorescence based micro plate reader analysis
Histone deacetylase 2 = Histone deacetylase 2 (Homo sapiens, UniProt Q92769)
Chain of Histone deacetylase 2 (Q92769 whole entry): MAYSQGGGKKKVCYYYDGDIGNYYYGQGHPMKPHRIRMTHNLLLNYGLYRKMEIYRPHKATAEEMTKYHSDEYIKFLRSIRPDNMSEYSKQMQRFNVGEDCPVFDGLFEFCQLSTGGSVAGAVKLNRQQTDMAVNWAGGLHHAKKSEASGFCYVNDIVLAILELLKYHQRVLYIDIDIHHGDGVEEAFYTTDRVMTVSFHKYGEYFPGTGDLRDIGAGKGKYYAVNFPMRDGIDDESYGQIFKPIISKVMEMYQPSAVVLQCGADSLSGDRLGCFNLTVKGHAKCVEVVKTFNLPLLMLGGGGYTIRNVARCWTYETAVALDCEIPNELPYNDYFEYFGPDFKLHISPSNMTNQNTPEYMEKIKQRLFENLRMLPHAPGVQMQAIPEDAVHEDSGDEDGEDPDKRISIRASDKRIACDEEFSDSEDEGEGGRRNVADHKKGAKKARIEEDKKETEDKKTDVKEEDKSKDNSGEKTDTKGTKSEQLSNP

[1] = biological target: Histone deacetylase 3/Nuclear receptor corepressor 2 (HDAC3/NCoR2) (Homo sapiens, UniProt O15379); test: biochemical; parameters: species or system Sf9
Chain of Histone deacetylase 3/Nuclear receptor corepressor 2 (HDAC3/NCoR2) (O15379 whole entry): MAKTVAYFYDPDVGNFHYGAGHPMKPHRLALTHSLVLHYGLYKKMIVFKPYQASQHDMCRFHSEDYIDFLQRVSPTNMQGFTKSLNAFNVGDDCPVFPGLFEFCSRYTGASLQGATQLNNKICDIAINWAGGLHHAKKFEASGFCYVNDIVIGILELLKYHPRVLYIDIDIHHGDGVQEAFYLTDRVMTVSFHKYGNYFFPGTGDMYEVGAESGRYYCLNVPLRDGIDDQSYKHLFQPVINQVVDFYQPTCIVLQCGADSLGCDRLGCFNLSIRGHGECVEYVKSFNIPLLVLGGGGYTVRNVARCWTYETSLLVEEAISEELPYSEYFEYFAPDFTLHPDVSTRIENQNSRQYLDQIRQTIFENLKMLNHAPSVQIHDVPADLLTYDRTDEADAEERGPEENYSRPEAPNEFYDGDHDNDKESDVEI
Chain of Histone deacetylase 3/Nuclear receptor corepressor 2 (HDAC3/NCoR2) (Q9Y618 whole entry, further chain): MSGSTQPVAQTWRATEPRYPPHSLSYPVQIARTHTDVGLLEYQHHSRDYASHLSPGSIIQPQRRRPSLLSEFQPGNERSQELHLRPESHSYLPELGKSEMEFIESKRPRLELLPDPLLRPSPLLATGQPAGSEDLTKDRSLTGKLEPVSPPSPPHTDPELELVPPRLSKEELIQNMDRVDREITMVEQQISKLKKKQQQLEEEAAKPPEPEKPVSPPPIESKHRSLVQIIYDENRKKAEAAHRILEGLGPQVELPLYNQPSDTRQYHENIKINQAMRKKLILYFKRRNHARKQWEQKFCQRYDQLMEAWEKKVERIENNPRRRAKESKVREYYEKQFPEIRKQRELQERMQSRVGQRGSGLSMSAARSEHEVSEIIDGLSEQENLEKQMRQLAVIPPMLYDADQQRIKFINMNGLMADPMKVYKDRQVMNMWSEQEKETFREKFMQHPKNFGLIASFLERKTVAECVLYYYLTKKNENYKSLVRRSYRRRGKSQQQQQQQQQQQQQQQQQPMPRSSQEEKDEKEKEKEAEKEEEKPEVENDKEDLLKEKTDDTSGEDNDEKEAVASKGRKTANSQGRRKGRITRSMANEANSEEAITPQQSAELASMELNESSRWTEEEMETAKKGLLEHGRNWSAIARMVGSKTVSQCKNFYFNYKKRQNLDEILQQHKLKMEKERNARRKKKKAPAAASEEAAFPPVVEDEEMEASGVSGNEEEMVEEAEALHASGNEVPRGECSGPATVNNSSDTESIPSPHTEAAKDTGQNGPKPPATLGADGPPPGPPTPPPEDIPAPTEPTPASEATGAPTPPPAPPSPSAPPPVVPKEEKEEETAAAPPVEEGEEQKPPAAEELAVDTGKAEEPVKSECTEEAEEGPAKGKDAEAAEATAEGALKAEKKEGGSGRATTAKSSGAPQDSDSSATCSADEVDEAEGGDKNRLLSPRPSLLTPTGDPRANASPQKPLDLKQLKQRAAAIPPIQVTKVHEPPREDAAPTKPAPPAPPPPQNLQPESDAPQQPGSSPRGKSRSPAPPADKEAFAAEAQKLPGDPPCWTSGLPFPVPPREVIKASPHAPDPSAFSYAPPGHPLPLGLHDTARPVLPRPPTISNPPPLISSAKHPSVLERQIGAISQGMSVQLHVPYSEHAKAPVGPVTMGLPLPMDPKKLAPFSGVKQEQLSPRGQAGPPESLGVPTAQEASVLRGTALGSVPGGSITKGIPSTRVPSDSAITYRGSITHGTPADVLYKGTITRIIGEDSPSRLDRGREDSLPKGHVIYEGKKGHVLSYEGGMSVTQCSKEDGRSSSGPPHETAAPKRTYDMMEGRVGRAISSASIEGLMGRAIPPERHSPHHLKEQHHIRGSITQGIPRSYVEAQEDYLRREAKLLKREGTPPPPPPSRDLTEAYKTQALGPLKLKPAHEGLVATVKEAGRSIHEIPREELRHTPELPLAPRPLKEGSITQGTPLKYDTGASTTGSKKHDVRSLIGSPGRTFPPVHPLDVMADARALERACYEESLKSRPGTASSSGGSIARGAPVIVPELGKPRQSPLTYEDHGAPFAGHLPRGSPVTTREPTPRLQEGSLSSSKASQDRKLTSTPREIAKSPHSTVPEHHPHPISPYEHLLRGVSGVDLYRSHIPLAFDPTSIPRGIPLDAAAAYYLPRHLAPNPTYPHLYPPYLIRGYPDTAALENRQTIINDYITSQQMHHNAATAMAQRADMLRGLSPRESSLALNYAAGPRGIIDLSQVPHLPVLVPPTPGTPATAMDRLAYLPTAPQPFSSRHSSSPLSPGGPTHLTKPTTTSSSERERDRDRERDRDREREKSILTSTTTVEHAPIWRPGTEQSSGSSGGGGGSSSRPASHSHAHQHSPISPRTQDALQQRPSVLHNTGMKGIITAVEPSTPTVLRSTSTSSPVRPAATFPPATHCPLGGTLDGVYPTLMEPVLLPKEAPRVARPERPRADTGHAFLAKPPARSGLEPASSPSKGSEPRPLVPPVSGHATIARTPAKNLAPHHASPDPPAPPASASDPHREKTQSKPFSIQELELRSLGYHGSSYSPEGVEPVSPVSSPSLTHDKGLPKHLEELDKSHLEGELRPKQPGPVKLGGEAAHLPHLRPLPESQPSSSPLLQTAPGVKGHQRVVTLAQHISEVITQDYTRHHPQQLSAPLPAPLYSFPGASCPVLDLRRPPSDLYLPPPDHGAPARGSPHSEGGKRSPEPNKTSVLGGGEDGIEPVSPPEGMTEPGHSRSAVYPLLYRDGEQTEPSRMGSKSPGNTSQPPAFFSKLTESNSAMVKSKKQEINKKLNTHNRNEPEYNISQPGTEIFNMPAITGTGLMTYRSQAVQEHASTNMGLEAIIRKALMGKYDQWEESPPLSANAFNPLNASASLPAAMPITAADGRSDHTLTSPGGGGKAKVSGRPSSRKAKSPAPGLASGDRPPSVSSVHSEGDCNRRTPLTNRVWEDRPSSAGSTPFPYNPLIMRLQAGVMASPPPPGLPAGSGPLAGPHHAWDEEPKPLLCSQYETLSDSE

[2] = biological target: T1, Protein deacetylase HDAC6 (Homo sapiens, UniProt Q9UBN7); test: Inhibition of recombinant HDAC6 (unknown origin) using Boc-Lys(acetyl)-AMC as substrate preincubated for 1 hr followed by substrate addition and measured after 2 hrs by fluorescence based micro plate reader analysis
T1 sequence (Q9UBN7 whole entry): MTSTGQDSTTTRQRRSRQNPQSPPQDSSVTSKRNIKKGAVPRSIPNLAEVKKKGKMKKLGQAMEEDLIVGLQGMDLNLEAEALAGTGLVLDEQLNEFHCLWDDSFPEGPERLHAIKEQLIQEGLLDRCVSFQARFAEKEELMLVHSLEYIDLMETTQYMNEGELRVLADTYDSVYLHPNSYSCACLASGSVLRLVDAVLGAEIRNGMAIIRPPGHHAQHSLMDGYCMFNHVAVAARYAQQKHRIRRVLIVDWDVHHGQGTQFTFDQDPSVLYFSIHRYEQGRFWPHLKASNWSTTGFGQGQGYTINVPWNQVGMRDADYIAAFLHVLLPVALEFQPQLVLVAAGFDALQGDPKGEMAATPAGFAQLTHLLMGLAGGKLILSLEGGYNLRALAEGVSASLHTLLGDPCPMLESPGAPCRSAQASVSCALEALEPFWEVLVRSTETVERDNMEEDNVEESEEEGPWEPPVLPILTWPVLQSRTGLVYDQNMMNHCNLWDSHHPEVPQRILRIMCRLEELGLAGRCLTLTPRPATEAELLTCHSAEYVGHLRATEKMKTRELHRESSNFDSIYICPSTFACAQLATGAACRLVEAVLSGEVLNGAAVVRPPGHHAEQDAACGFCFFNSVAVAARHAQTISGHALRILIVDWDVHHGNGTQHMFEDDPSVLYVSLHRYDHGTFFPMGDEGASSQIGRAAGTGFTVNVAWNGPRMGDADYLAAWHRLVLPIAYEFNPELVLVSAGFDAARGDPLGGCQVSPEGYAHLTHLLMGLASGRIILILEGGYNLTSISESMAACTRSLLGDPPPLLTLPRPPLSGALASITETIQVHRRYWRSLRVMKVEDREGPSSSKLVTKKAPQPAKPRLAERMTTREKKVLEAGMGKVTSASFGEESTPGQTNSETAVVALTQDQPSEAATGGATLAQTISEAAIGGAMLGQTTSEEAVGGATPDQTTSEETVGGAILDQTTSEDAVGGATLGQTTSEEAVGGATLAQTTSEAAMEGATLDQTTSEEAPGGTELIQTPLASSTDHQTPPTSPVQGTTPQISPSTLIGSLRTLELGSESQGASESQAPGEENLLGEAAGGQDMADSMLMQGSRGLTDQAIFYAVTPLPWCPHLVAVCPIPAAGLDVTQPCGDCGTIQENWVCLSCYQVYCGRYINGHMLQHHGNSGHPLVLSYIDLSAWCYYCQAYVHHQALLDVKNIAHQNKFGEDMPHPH

MV4-11 [3] = test: Antiproliferative activity against human MV4-11 cells at 50 uM after 48 hrs by CellTiter-Blue dye based spectrophotometric analysis; assay type: functional, cell-based
[4] = Mutagenecity in Salmonella typhimurium TA100 at 10 uM in presence of S9 liver homogenate after 2 to 3 days by mini-Ames test; assay type: toxicity; conditions: salmonella enterica subsp. enterica serovar typhimurium, s9, 10 µM
Method in brief: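 Compound was tested at a final 10 μM undiluted plus four serial dilutions, with S9 mix and glucose/biotin/trace-histidine exposure solution, for 100 min at 37 °C. Reversion medium was added and cultures dispensed to 96 wells for 2–3 days at 37 °C. Yellow or partial-yellow wells were scored positive; 2-aminoanthracene was the positive control.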

MV4-11 [5] = test: Induction of apoptosis in human MV4-11 cells harboring wild type p53/FLT3-ITD mutant assessed as cleavage of pro-caspase 3 at 100 nM after 24 hrs by Western blot analysis; assay type: functional, cell-based
Method in brief: (§1)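 Cells (1,500,000 per well) grown 12 h, then drug-treated as specified. Lysed in RIPA buffer, sonicated, centrifuged, protein normalized by BCA. Run on 4–12% Bis-Tris gels in MES, transferred, probed overnight at 4 °C with primary antibodies at 1/1000. Actin served as reference for LC3-II quantitation.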

RS4-11 [6] = test: Induction of apoptosis in human RS4:11 cells harboring wild type p53/FLT3 assessed as cleavage of pro-caspase 3 at 100 nM after 24 hrs by Western blot analysis; assay type: functional, cell-based; method in brief: as §1
[7] = Cmax in BALB/c mouse at 50 mg/kg, po via gavage after 24 hrs by Lc-MS/MS analysis; assay type: ADME, organism-based; parameters: dose 50 mg/kg, route oral; conditions: in vivo
[8] = Half life in BALB/c mouse at 50 mg/kg, po via gavage after 24 hrs by Lc-MS/MS analysis; assay type: ADME, organism-based; conditions: in vivo
[9] = AUC (0 to infinity) in BALB/c mouse at 50 mg/kg, po via gavage after 24 hrs by Lc-MS/MS analysis; assay type: ADME, organism-based; parameters: dose 50 mg/kg, time infinity, route oral; conditions: in vivo
[10] = Oral bioavailability in BALB/c mouse at 50 mg/kg dosed via gavage after 24 hrs by Lc-MS/MS analysis; assay type: ADME, organism-based; conditions: in vivo
MV4-11 [11] = test: Inhibition of autophagy in human MV4-11 cells assessed as LC3-II degradation at 5 uM after 24 hrs by Western blot analysis; assay type: functional, cell-based; method in brief: as §1
MV4-11 [12] = test: Induction of apoptosis in human MV4-11 cells harboring wild type p53/FLT3-ITD mutant assessed as cleavage of pro-caspase 3 at 5000 nM after 24 hrs by Western blot analysis; assay type: functional, cell-based; method in brief: as §1
RS4-11 [13] = test: Induction of apoptosis in human RS4:11 cells harboring wild type p53/FLT3 assessed as cleavage of pro-caspase 3 at 5000 nM after 24 hrs by Western blot analysis; assay type: functional, cell-based; method in brief: as §1
MV4-11 [14] = test: cells; conditions: Homo sapiens, MV4-11, 48 h
MV4-11 [15] = test: Induction of apoptosis in human MV4-11 cells harboring wild type p53/FLT3-ITD mutant assessed as cleavage of pro-caspase 3 at 50 to 200 nM after 24 hrs by Western blot analysis; assay type: functional, cell-based; method in brief: as §1
MV4-11 [16] = test: Down regulation of FTL3 in human MV4-11 cells harboring wild type p53/FLT3-ITD mutant at 50 to 200 nM after 24 hrs by Western blot analysis; assay type: functional, cell-based; method in brief: as §1
MV4-11 [17] = test: Down regulation of STAT5 in human MV4-11 cells harboring wild type p53/FLT3-ITD mutant at 50 to 200 nM after 24 hrs by Western blot analysis; assay type: functional, cell-based; method in brief: as §1
MV4-11 [18] = test: Induction of apoptosis in human MV4-11 cells harboring wild type p53/FLT3-ITD mutant assessed as cleavage of pro-caspase 3 at 1000 to 5000 nM after 24 hrs by Western blot analysis; assay type: functional, cell-based; method in brief: as §1

Chain of Histone deacetylase 1 (Q13547 whole entry): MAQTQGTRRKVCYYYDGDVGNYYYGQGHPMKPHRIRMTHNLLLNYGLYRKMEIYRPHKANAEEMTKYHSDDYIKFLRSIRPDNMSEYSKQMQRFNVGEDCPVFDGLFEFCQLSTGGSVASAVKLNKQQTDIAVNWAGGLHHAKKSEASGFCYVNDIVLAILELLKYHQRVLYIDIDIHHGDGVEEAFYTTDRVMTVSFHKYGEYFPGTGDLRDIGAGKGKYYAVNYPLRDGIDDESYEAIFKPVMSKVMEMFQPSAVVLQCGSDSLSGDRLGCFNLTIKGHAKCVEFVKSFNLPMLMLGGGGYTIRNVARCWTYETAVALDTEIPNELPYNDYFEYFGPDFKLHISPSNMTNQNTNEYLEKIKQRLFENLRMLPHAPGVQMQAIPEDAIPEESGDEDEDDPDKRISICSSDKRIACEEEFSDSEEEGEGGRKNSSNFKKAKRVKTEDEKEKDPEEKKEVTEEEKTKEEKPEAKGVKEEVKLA

SMILES | IC50 (Histone deacetylase 1) [nM] | IC50 (Histone deacetylase 2) [nM] | IC50 [1] [nM] | IC50 [2] [nM] | other results
CCCCCCN(CCC)NC(=O)/C=C/c1ccc(CNCCc2c(C)[nH]c3ccccc23)cc1 | 2880 | 9830 | 143 | > 50000 | 
Cc1[nH]c2ccccc2c1CCNCc1ccc(/C=C/C(=O)NN2CCCCC2)cc1 | > 10000 | > 10000 | > 10000 | > 50000 | Activity (MV4-11 [3]): inactive
CCCCCN(CCC)NC(=O)/C=C/c1ccc(CNCCc2c(C)[nH]c3ccccc23)cc1 | 382 | 7320 | 321 | > 50000 | 
Cc1[nH]c2ccccc2c1CCNCc1ccc(/C=C/C(=O)NNCCN)cc1 | 9840 | > 10000 | 5240 | > 50000 | 
CCCCN(CCC)NC(=O)/C=C/c1ccc(CNCCc2c(C)[nH]c3ccccc23)cc1 | 210 | 3220 | 229 | > 50000 | 
CCCNNC(=O)c1ccc(CNCCc2c(C)[nH]c3ccccc23)cc1 | 29.4 | 108 | 19.9 | > 50000 | 
CCCNNC(=O)c1ccc(OCc2ccccc2)cc1 | 56.3 | 175 | 24.8 | > 50000 | 
CCCN(CC)NC(=O)/C=C/c1ccc(CNCCc2c(C)[nH]c3ccccc23)cc1 | 2920 | 8070 | 550 | > 50000 | 
Cc1[nH]c2ccccc2c1CCNCc1ccc(/C=C/C(=O)NN(CCCO)CCCO)cc1 | > 10000 | > 10000 | > 10000 | > 50000 | Activity (MV4-11 [3]): inactive
CCCN(CCC)NC(=O)/C=C/c1ccc(CNCCc2c(C)[nH]c3ccccc23)cc1 | 413 | 1370 | 25.2 | > 50000 | 
Nc1ccc2cc3ccccc3cc2c1 [2-AMINOANTHRACENE] |  |  |  |  | Activity [4]: Toxic
CCCNNC(=O)c1ccc(NCc2ccccc2)cc1 | 15.8 | 67.5 | 6.12 | > 50000 | 
COC(=O)CCNNC(=O)/C=C/c1ccc(CNCCc2c(C)[nH]c3ccccc23)cc1 | 1090 | 4210 | 310 | > 50000 | 
CCCNNC(=O)c1cccc(CN(CCc2c(C)[nH]c3ccccc23)C(=O)OC(C)(C)C)c1 | 2520 | > 5000 | > 5000 | > 50000 | 
Cc1[nH]c2ccccc2c1CCNCc1ccc(/C=C/C(=O)NO)cc1 [PANOBINOSTAT] |  |  |  |  | Activity (MV4-11 [5]): Active; Activity (RS4-11 [6]): Active; Activity [4]: Toxic; Cmax [7]: 116 ng/mL; half-life [8]: 2.9 h; AUC(0-inf) [9]: 126 ng·h/mL; bioavailability [10]: 4.62%
CCCNNC(=O)c1ccc(NC(=O)c2ccccc2)cc1 | 93 | 474 | 48.7 | > 50000 | 
Cc1[nH]c2ccccc2c1CCNCc1ccc(/C=C/C(=O)NN2CCCC2)cc1 | 8600 | > 10000 | 3090 | > 50000 | Activity (MV4-11 [3]): inactive
CCN(CC)CCCC(C)Nc1ccnc2cc(Cl)ccc12 (stereo not drawn) |  |  |  |  | inhibition (MV4-11 [11]): Active
CCCNNC(=O)/C=C/c1ccc(CN(CCc2c(C)[nH]c3ccccc23)C(=O)OC(C)(C)C)cc1 | 181 | 1300 | 16.8 | > 50000 | 
Cc1[nH]c2ccccc2c1CCNCc1ccc(/C=C/C(=O)NN(C)C)cc1 | 11000 | 12900 | 996 | > 50000 | Activity (MV4-11 [3]): inactive
CCCNNC(=O)c1ccc(CN(CCc2c(C)[nH]c3ccccc23)C(=O)OC(C)(C)C)cc1 | 28.8 | 279 | 12.6 | > 50000 | 
CCCNNC(=O)c1cccc(CNCCc2c(C)[nH]c3ccccc23)c1 | 1670 | 4940 | 674 | > 50000 | 
Cc1[nH]c2ccccc2c1CCNCc1ccc(/C=C/C(=O)NNCCC#N)cc1 | 58.1 | 172 | 34.8 | > 50000 | 
CCCNNC(=O)c1ccc(CN(Cc2ccccc2)C(=O)OC(C)(C)C)cc1 | 217 | 579 | 78.1 | > 50000 | 
O=C(CCCCCCC(=O)Nc1ccccc1)NO |  |  |  |  | Activity (MV4-11 [12]): Active; Activity (RS4-11 [13]): Active
CCCNNC(=O)c1ccc(CNCc2ccccc2)cc1 | 88 | 441 | 96.7 | > 50000 | EC50 (MV4-11 [14]): 173 nM
CCCNNC(=O)c1ccc(CNC(=O)/C=C/c2ccccc2)cc1 |  |  |  |  | Activity (MV4-11 [15]): Active; Activity (MV4-11 [16]): Active; Activity (MV4-11 [17]): Active
Nc1ccccc1NC(=O)c1ccc(CNC(=O)OCc2cccnc2)cc1 |  |  |  |  | Activity (MV4-11 [18]): Active
